Bioassay records deposited in PubChem by several laboratories.
CendR NRP1 mod: alters CendR peptide binding to human NRP-1; O14786; AID 602438; FAM-RPARPAR peptide binding to NRP-1, fluorescence polarization; inhibition, % at 25 µM; hit rate 0.85% among 360,000;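 active = inhibition or corrected inhibition above about 18%, plus a signal ratio from 0.5 to 1.5, limit read from the data, passing the limit was not always enough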
MIN6 prolif: inducers of beta-cell replication in MIN6 cells. MIN6 cells proliferation, ATPlite luminescence, 48 h; cells starved in 0.2% serum; 100% = growth in 10% serum. proliferation, % at 10 µM. hit rate 0.29% among 330,000;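 active = compounds whose signal lies at least 3.5 SD above the mean of all wells on their plate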;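 note: 0% = DMSO-treated cells in low-serum medium and 100% = 10% serum control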
SENP1 inh: blocks the human SENP1 SUMO protease catalytic domain; Q9P0U3; recombinant SENP1 catalytic domain, CyPet-SUMO1-YPet FRET cleavage; inhibition, % at 10 µM; hit rate 0.21% among 360,000; AID 624204;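 active = inhibition at least 30% at 10 µM, raw YFP signal under a set limit, fluorescence ratio 0.5 to 1.5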;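 note: 0% = enzyme with DMSO and 100% = no enzyme wells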
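Compound: 10 µM single point, 0.5% DMSO; Test system: hSENP1 catalytic domain, recombinant; Timing: 50 min reaction at room temperature; Technique: FRET, CFP and YFP emission; Control set: no-enzyme wells low, DMSO-plus-enzyme wells high control.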
MT1-MMP act inh: blocks activation of human MT1-MMP | P50281 | HT1080 RFP-PRO-GFP cells, GFP/RFP ratio fluorescence, overnight; percent of plate control window, DMSO zero | GFP/RFP ratio change, % at 20 µM | hit rate 0.061% among 360,000;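 active = GFP/RFP ratio change of at least 30% with cell ATP level not reduced by more than half and red fluorescence within 50% of control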
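Assay system – RFP-PRO-GFP reporter HT1080 cells · Compound dosing – single dose of 20 µM compound, 1% DMSO final · Incubation – overnight compound exposure at 37 °C · Measure – GFP/RFP fluorescence ratio · Benchmarks – DMSO wells and RFP-L50D-GFP cells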
DAGLB inhibitor: diacylglycerol lipase beta (human) inhibition; Q8NCG7; HEK293T DAGLB membrane lysate, EnzChek fluorogenic substrate; inhibition, % at 5.17 µM; hit rate 0.059% among 340,000; AID 504411; in the data active = inhibition above about 34%;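 note: 0% = enzyme with vehicle and 100% = wells lacking enzyme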
Target sequence (Q8NCG7 whole entry, looked up): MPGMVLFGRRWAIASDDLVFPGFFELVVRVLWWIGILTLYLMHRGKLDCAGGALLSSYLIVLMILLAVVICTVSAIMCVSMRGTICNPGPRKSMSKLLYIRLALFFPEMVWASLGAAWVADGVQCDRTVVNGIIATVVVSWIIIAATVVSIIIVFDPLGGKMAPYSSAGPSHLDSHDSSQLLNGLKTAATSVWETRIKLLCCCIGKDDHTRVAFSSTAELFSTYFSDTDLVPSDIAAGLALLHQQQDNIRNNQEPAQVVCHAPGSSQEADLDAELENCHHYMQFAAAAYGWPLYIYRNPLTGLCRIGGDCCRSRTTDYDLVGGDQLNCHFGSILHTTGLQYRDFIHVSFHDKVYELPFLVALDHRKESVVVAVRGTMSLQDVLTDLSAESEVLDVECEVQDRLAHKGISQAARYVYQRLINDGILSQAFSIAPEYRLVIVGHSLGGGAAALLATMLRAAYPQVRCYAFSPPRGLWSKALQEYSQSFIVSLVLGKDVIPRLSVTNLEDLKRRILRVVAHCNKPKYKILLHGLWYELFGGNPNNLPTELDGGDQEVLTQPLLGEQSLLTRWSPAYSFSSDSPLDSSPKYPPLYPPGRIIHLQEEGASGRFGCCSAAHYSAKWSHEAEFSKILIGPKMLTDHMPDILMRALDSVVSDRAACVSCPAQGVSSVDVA
Myeloid diff 2: myeloid differentiation induction; ER-HoxA9 myeloid progenitors, lysozyme-GFP differentiation, flow cytometry; calls only at 10 µM; hit rate 1% among 360,000; AID 624256;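 active = normalized GFP-positive differentiation at or above the plate's own cutoff, the solvent-only control mean plus 3 SD; inconclusive = no clear call, values can overlap the other calls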;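 note: cells exposed to compound for four days before flow analysis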
Starred values were filed as active, the others as inactive. An excerpt weighted towards active compounds, which were near 2.4% of everything screened.

What do the screens show for `Cc1nnc(NC(=O)c2sc3nc(-c4cccs4)cc(C(F)(F)F)c3c2N)s1`?
CendR NRP1 mod: 128; MIN6 prolif: -2; SENP1 inh: 0; MT1-MMP act inh: -367; DAGLB inhibitor: -19; Myeloid diff 2: active

How did Cn1c(SCC(=O)N2CCCC2=O)nnc1-c1ccccc1F do in these assays?
CendR NRP1 mod: -2; MIN6 prolif: -1; SENP1 inh: 0; MT1-MMP act inh: -8; DAGLB inhibitor: 2; Myeloid diff 2: inactive

Results for CC(=O)c1ccc(N2CCN(CC(=O)NC(=O)NCc3ccccc3)CC2)cc1 ?
CendR NRP1 mod: -2; MIN6 prolif: -4; SENP1 inh: 1; MT1-MMP act inh: 0; DAGLB inhibitor: 0; Myeloid diff 2: inactive

How did COc1ccc(C(=O)Nc2n[nH]c(-c3ccncc3)n2)cc1 do in these assays?
CendR NRP1 mod: 26*; MIN6 prolif: -2; SENP1 inh: 1; MT1-MMP act inh: -4; DAGLB inhibitor: 0; Myeloid diff 2: inactive

Results for O=C1CCCN1C1CCN(Cc2ccccc2)S(=O)(=O)N1 (stereo unspecified) ?
CendR NRP1 mod: -14; SENP1 inh: 1; MT1-MMP act inh: 4; Myeloid diff 2: inactive

What do the screens show for `COc1ccc2cc(CN(CC3CCCO3)S(=O)(=O)c3ccc(C(C)=O)cc3)c(=O)[nH]c2c1` (stereo unspecified)?
CendR NRP1 mod: -6; MIN6 prolif: -2; SENP1 inh: 0; MT1-MMP act inh: 6; DAGLB inhibitor: -4; Myeloid diff 2: active

What do the screens show for `COc1ccc(CCNC(=O)c2nonc2N)cc1OC`?
CendR NRP1 mod: -4; MIN6 prolif: 1; SENP1 inh: 0; MT1-MMP act inh: 10; DAGLB inhibitor: -1; Myeloid diff 2: inactive

How did COc1cccc(C(=O)NC2CC3CCCC(C2)N3CC(=O)Nc2ccccc2C(F)(F)F)c1 (stereo unspecified) do in these assays?
CendR NRP1 mod: -5; MIN6 prolif: -4; SENP1 inh: 1; MT1-MMP act inh: -2; DAGLB inhibitor: -4; Myeloid diff 2: inactive

Results for Cc1cc(C)c(C(=O)N2CCCC(CNC(=O)C3(c4ccc(Cl)cc4)CC3)C2)c(=O)[nH]1 (stereo unspecified) ?
CendR NRP1 mod: 2; MIN6 prolif: 2; SENP1 inh: 0; MT1-MMP act inh: 0; DAGLB inhibitor: 1; Myeloid diff 2: inactive

What do the screens show for `CCn1c(SCC(=O)c2c[nH]c3ccccc23)nc2cc(S(=O)(=O)N3CCOCC3)ccc21`?
CendR NRP1 mod: -10; MIN6 prolif: 0; SENP1 inh: -17; MT1-MMP act inh: -2; DAGLB inhibitor: -6; Myeloid diff 2: active

Results for CCOc1ccc(/C=C/c2c([N+](=O)[O-])c(=O)n(C)c(=O)n2C)cc1 ?
CendR NRP1 mod: 6; MIN6 prolif: -3; SENP1 inh: 2; MT1-MMP act inh: -2; DAGLB inhibitor: 3; Myeloid diff 2: inactive

Results for CN(C(=O)COn1nnc2ccc(Cl)cc21)C1CCS(=O)(=O)C1 (stereo unspecified) ?
CendR NRP1 mod: -7; MIN6 prolif: -2; SENP1 inh: 1; MT1-MMP act inh: 3; DAGLB inhibitor: -1; Myeloid diff 2: inactive

What do the screens show for `Clc1ccc(-c2n[nH]c3c2Cc2ccccc2-3)cc1Cl`?
MIN6 prolif: 1

What do the screens show for `COc1ccc(NC(=O)C(CC(=O)O)C(C)c2ccccc2)cc1` (stereo unspecified)?
CendR NRP1 mod: -1; MIN6 prolif: 3; SENP1 inh: -1; MT1-MMP act inh: 3; DAGLB inhibitor: -2; Myeloid diff 2: inactive

Results for CC(C)CN1C(=O)CN(S(C)(=O)=O)CC1(C)C(=O)Nc1ccc2c(c1)OCCO2 (stereo unspecified) ?
CendR NRP1 mod: -18; SENP1 inh: -1; MT1-MMP act inh: 13; Myeloid diff 2: inactive

Results for CSc1ncccc1C(=O)OCC(=O)Nc1ccc(C)c(S(=O)(=O)N2CCOCC2)c1 ?
CendR NRP1 mod: 20*; MIN6 prolif: 2; SENP1 inh: 2; MT1-MMP act inh: 7; DAGLB inhibitor: -2; Myeloid diff 2: inactive

What do the screens show for `COc1ccc2cc(C(=O)/C=C/c3cc(OC)c(OC)c(OC)c3)ccc2c1`?
CendR NRP1 mod: 27*; MIN6 prolif: -4; SENP1 inh: 1; MT1-MMP act inh: -6; DAGLB inhibitor: -1; Myeloid diff 2: inactive

Results for O=C(NCCCO)/C(=C/c1ccc(-c2cccc([N+](=O)[O-])c2)o1)NC(=O)c1ccccc1 ?
CendR NRP1 mod: -6; MIN6 prolif: -3; SENP1 inh: -1; MT1-MMP act inh: -2; DAGLB inhibitor: 3; Myeloid diff 2: inactive

Results for O=C1O[C@@H](c2ccc(O)cc2)Cc2cccc(O)c21 ?
CendR NRP1 mod: 30*; MIN6 prolif: -2; SENP1 inh: -3; MT1-MMP act inh: -2; DAGLB inhibitor: -4; Myeloid diff 2: inactive

How did COc1ccc(C(=O)Nc2ccccc2C(=O)NCCN2CCOCC2)cc1OC do in these assays?
CendR NRP1 mod: 12; MIN6 prolif: -3; SENP1 inh: 2; MT1-MMP act inh: -2; DAGLB inhibitor: -1; Myeloid diff 2: active

How did Cc1cc(NC(=O)CCC(=O)N(Cc2ccco2)C2(C(=O)NC3CCCC3)CCCCC2)no1 do in these assays?
CendR NRP1 mod: 19*; MIN6 prolif: 3; SENP1 inh: 2; MT1-MMP act inh: -5; DAGLB inhibitor: 2; Myeloid diff 2: inactive

Results for O=S1(=O)NC(C2CC2c2ccccc2)CCO1 (stereo unspecified) ?
CendR NRP1 mod: 23*; MIN6 prolif: 4; SENP1 inh: 2; MT1-MMP act inh: -7; DAGLB inhibitor: 0; Myeloid diff 2: inactive

What do the screens show for `Oc1cccc(/C=N/NC(=S)NCCN2CCOCC2)c1O`?
CendR NRP1 mod: -1; MIN6 prolif: -5; SENP1 inh: -7; MT1-MMP act inh: 3; DAGLB inhibitor: -3; Myeloid diff 2: inactive

Results for COc1ccn(C2CCCCO2)c(=O)n1 (stereo unspecified) ?
CendR NRP1 mod: 16; SENP1 inh: 4; MT1-MMP act inh: 0; DAGLB inhibitor: -1; Myeloid diff 2: inactive

How did CCCOc1ccccc1/C=C(\C#N)C(=O)Nc1cccc(C)n1 do in these assays?
CendR NRP1 mod: 4; MIN6 prolif: -3; SENP1 inh: -11; MT1-MMP act inh: -1; DAGLB inhibitor: -3; Myeloid diff 2: active

What do the screens show for `CC(CN1CCCCC1)OC(=O)c1ccc(Cl)cc1Cl` (stereo unspecified)?
CendR NRP1 mod: 22*; MIN6 prolif: 3; SENP1 inh: 5; MT1-MMP act inh: 0; DAGLB inhibitor: -3; Myeloid diff 2: inactive

How did Cc1cc(C)n2nc(SCc3ccc(F)cc3Cl)nc2n1 do in these assays?
CendR NRP1 mod: 1; MIN6 prolif: 3; SENP1 inh: 3; MT1-MMP act inh: 0; DAGLB inhibitor: -1; Myeloid diff 2: inactive
